HTR1E agonist – activates the human 5-HT1E serotonin receptor | activation, % at 6 µM | CHO 5-HT1E Ga15 NFAT-bla reporter, FRET; 0% DMSO wells, 100% control agonist wells | 0.69% of 65,000 active;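 active = activation above a set limit, the screen-wide mean activation plus 3 SD, cut at about 8.5% in these data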
5HT1E antag – antagonists of human 5-HT1E serotonin receptor; inhibition, % at 6 µM; CHO 5-HT1E Ga15 NFAT-bla reporter, FRET, antagonist; P28566; 0.99% of 65,000 active;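 active = inhibition above a set limit, the mean inhibition across every tested compound plus 3 SD, cut at about 29% in these data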;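 also: signal is the 460 over 535 nm emission ratio of beta-lactamase substrate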
5-HT1A blocker – antagonists of human 5-HT1a serotonin receptor; CHO 5-HT1a Ga15 NFAT-bla reporter, antagonist mode; inhibition, % at 10 µM; 0.68% of 62,000 active; AID 612;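 active = inhibition above the mean of all tested compounds plus 3 SD, cut at about 43% in these data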;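 also: receptor stimulated by 5-CT agonist at 100 nM near EC80; beta-lactamase reporter measured by ratiometric fluorescence of a cleavable substrate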
S1P3 ag – agonists of human S1P3 receptor; Q99500; activation, % at 4.5 µM; S1P3 NFAT-BLA reporter cells, agonism, FRET ratio; relative to 1 µM S1P, basal subtracted; 0.1% of 60,000 active;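 active = activation above the screen-wide mean plus 3 SD, cut at about 4.5% in these data, passing the limit was not always enough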
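Measure – % activation relative to 1 µM S1P (100%), per plate · System – stable CHO line with human S1P3, Gα16, NFAT-BLA reporter · Timing – cells plated overnight, compound 4 h 37 °C, substrate 2 h RT · Technique – fluorescent BLA substrate, ex 405 nm, em 460/535 nm ratio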
HTR1A agonist – 5-HT1a (human) receptor agonism; AID 567; activation, % at 10 µM; 0.56% of 65,000 active; P08908; CHO 5-HT1a Ga15 NFAT-bla reporter, FRET ratio; 0% basal, 100% maximal reference agonist;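 active = activation above the screen-wide mean activation plus 3 SD, cut at about 19% in these data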
S1P1 ag-PAM – activates or potentiates agonism at human S1P1 receptor | P21453 | S1P1 CRE-bla cells, forskolin, beta-lactamase FRET, potentiator mode; S1P1 agonist co-added at EC20, 2 nM; 100% = saturating reference agonist, 0% = basal | activation, % at 9.5 µM | 0.57% of 56,000 active;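 active = activation above a cutoff set at the mean activation of all tested compounds plus 3 SD, cut at about 54% in these data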;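 also: forskolin at 4 µM as EC80 and the EC20 agonist is SEW2871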
Target sequence (P21453 whole entry, looked up): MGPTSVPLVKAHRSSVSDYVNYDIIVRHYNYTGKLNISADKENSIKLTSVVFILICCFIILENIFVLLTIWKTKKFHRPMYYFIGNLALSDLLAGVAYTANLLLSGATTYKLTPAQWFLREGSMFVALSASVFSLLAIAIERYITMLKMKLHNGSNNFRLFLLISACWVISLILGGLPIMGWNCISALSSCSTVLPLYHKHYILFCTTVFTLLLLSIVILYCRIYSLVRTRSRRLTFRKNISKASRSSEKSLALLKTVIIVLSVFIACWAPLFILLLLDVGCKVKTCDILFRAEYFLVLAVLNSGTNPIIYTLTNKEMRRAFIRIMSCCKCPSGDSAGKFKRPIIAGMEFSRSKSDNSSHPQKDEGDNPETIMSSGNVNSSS
Large screens that a line does not name were inactive. An excerpt weighted towards active compounds, which were near 2.9% of everything screened.

Nc1c(NCc2ccccc2F)c(=O)[nH]c(=O)n1Cc1ccccc1	HTR1A agonist 81 (no result: S1P3 ag, S1P1 ag-PAM)
CCOc1ccc(S(=O)(=O)Nc2cc(OC)ccc2OC)cc1	5HT1E antag 65, 5-HT1A blocker 52
c1ccc(CC2CCN(c3nnnn3-c3ccccc3)CC2)cc1	5HT1E antag 32
COc1ccccc1C1CC(c2ccc(C)cc2)Nc2ncnn21 (configuration not stated)	none
COc1cccc(C2=Nn3c(nnc3-c3ccccc3O)SC2)c1	none
CCOC(=O)Nc1ccc2c(c1)N(C(=O)CN1CCN(C)CC1)c1ccccc1S2	none
CCn1c(SCC(=O)NCC2CCCO2)nc2c(c1=O)SC(C)C2 (configuration not stated)	HTR1A agonist 19
COc1cccc(C2=CC(c3ccc(C)cc3)n3ncnc3N2)c1 (configuration not stated)	5HT1E antag 29
CCOc1ncccc1C(=O)Nc1ccccc1C(=O)NCc1ccc2c(c1)OCO2	none
O=C(NC1CCCCC1)C(c1ccc(F)cc1)N(Cc1ccco1)C(=O)Cn1nnc2ccccc21 (configuration not stated)	none
CCCCn1nnnc1SCC(=O)c1ccc(C)c(C)c1	S1P1 ag-PAM 84
COC(=O)Nc1ccc(C)c2nsnc12	none
Cc1cc(C(=O)CSc2nc3ccccc3c(=O)n2C)c(C)n1Cc1ccc2c(c1)OCO2	S1P1 ag-PAM 62
Cn1c(C(=O)NCCCN2CCCC2=O)cc2c(=O)n3ccccc3nc21	5HT1E antag 30.4
C[C@H](NC(=O)Nc1ccc2c(c1)OCCO2)C(=O)O	none
COc1ccccc1N1CCN(Cc2ccc(OC)c(OC)c2OC)CC1	HTR1E agonist 31, 5-HT1A blocker 62
CCc1nc2ccccc2n1Cc1cc(=O)n2cc(C)ccc2n1	none
CN(C)CCNC(=O)c1c(O)c2c([nH]c1=O)CCCC2	HTR1E agonist 11
COc1ccc(S(=O)(=O)N(C)CC(=O)NCc2cccnc2)cc1C	none (no result: S1P1 ag-PAM)
CCC(=O)N1CCN(c2ccccc2NC(=O)COc2cc(C)ccc2C(C)C)CC1	5-HT1A blocker 58
CC(NC(=O)OC1CCCCC1)N1C(=O)C2C3C=CC(C3)C2C1=O (configuration not stated)	none
Cc1cc(C)n2c(SCC(=O)N3CCN(S(=O)(=O)c4ccc(Cl)cc4)CC3)nnc2n1	none
CC1=C(C(=O)OCC(C)C)C(c2cccc(F)c2)N2C(=O)C(C)SC2=N1 (configuration not stated)	HTR1E agonist 14
CC1CCCN(c2nc3c(c(=O)[nH]c(=O)n3C)n2CCSc2ncccn2)C1 (configuration not stated)	none
CN1CCN(S(=O)(=O)c2ccc(NC(=O)c3csc4ccccc34)cc2)CC1	5HT1E antag 35
Cc1cc(=O)oc(C)c1C(=O)NCCNC(=O)c1c(C)cc(=O)oc1C	HTR1E agonist 39 (no result: 5-HT1A blocker)
Cn1c(SC2=CS(=O)(=O)c3ccccc32)nc2ccccc21	5HT1E antag 50, 5-HT1A blocker 74
CN1CCN(C(=O)c2ccc3c(c2)N(Cc2cccc(Cl)c2)C(=O)c2ccccc2S3=O)CC1 (configuration not stated)	HTR1E agonist 15
CN(C)S(=O)(=O)c1ccc(C(=O)Nc2ccnn2C2CCCCC2)cc1	none
O=C(C1CCN(S(=O)(=O)c2ccc(F)cc2)CC1)N1CCOCC1	none
Cc1cc(NC(=O)C2CCC2)n(-c2ccccn2)n1	5HT1E antag 36 (no result: S1P3 ag, S1P1 ag-PAM)
Cc1ccccc1-c1c(C)oc2cc(O)ccc2c1=O	none (no result: S1P1 ag-PAM)
CCOC(=O)NC(Nc1ccc(S(N)(=O)=O)cc1)(C(=O)OCC)C(F)(F)F (configuration not stated)	none
Cc1cc(C)cc(-c2nc(-c3ccncc3)no2)c1	S1P1 ag-PAM 105.2
COc1cccc(C(=O)N2CCN(S(=O)(=O)Cc3ccccc3)CC2)c1OC	none (no result: 5-HT1A blocker)
Cc1cccc(NC(=O)C2c3ccccc3C(=O)N3CCc4ccccc4C23)n1 (configuration not stated)	none
CC(C)Cc1cc(C(=O)NCCCN2CCOCC2)no1	none
Cc1nnc(SCC(=O)Nc2sccc2C(N)=O)n1Cc1ccccc1	none
N#Cc1c(N)nc(SCc2ccccn2)c(C#N)c1-c1cccs1	5HT1E antag 30 (no result: 5-HT1A blocker)
CC(C)CC(c1nnnn1Cc1ccco1)N1CCN(c2cccc(Cl)c2)CC1 (configuration not stated)	5-HT1A blocker 46
COc1ccc(C2=Nn3c(nnc3-c3ccc(OC)cc3)SC2)cc1	5HT1E antag 79, 5-HT1A blocker 43
N#Cc1c(N)nc(SCC(=O)NCCc2ccccc2)c(C#N)c1-c1cccs1	none (no result: 5-HT1A blocker)
CCOc1ccc(CCNS(=O)(=O)c2cnc[nH]2)cc1OCC	5HT1E antag 31
O=C(Nc1cccnc1)C(Cc1ccccc1)n1cccc1 (configuration not stated)	none
O=C(Nc1ccc(F)cc1)N1CCN(c2nc3ccccc3s2)CC1	HTR1E agonist 12
COC(=O)C1=C(N)n2c(s/c(=C\c3cccnc3)c2=O)=C(C(=O)OC)C1c1cccnc1 (configuration not stated)	none
CC(=O)OC(C(=O)NC1CCCCC1)c1ccc(C#N)cc1 (configuration not stated)	none
Oc1ccc(CN2CCN(Cc3ccccc3)CC2)c2cccnc12	5HT1E antag 30
CC(=O)NC(CCS(C)(=O)=O)C(=O)Nc1ccccc1Cl (configuration not stated)	none
COc1ccc(CNC(C)C2COc3ccccc3O2)c(OC)c1 (configuration not stated)	HTR1E agonist 13
CCOC(=O)N1CCN(CC(O)c2ccc3cc[nH]c3c2)CC1 (configuration not stated)	none
CCCn1c(SCC(=O)N2CCN(S(=O)(=O)c3ccc(Cl)cc3)CC2)n[nH]c1=O	HTR1E agonist 9.0
O=C(Nc1ccc(C(F)(F)F)cc1)C1CCCN1S(=O)(=O)c1cccc2cccnc12 (configuration not stated)	S1P1 ag-PAM 66
COc1ccc(OC)c(NS(=O)(=O)c2ccc(N3CCCC3=O)cc2)c1	5HT1E antag 48 (no result: 5-HT1A blocker)
COc1cccc2sc(Nc3nnc(-c4cccs4)o3)nc12	5-HT1A blocker 46
Cc1ccc(OCc2nc(-c3ccccc3)no2)c(C)c1	S1P1 ag-PAM 78
COc1ccc(N2C(=O)C3CCCN3C2c2ccccc2OC)cc1 (configuration not stated)	none
COc1ccccc1C1N(c2ccc(Cl)cc2)C(=O)C2CCCN21 (configuration not stated)	HTR1E agonist 15
COc1cc2c(cc1OC)C1Cc3ccc(OC)c(OC)c3CN1CC2 (configuration not stated)	5-HT1A blocker 51
COc1cc(C2C(C#N)=C(C)NC3=C2C(=O)c2ccccc23)cc(OC)c1OC (configuration not stated)	5HT1E antag 82, 5-HT1A blocker 63
CC(NC(=O)CCC(=O)NC(C)C1COc2ccccc2O1)C1COc2ccccc2O1 (configuration not stated)	none
Cc1ccc(N(CC(=O)Nc2cccc(C)c2)S(=O)(=O)c2cccc3nonc23)cc1	none

Source: PubChem BioAssay (The Scripps Research Institute Molecular Screening Center)
